Experimental data reported in ChEMBL document CHEMBL5143728, “Next-Generation Diprovocims with Potent Human and Murine TLR1/TLR2 Agonist Activity That Activate the Innate and Adaptive Immune Response” (J Med Chem, 2022).
Active and inactive are the calls of the source. No cut-off for these calls is given here.

How the values were obtained:
Splenocyte = experiment: In vivo cytotoxicity against C57BL/6 mouse-derived splenocytes loaded with SIINFEKL peptide allografted in immunized C57BL/6J mouse at 10 mg/kg, IM on day 0 and day 28 followed by spleenocytes injection on day 7 and day 35 and measured on day 9 and 37 by flow cytometry; assay type: functional, organism-based
Mus musculus [1] = experiment: Immuno-adjuvant activity in C57BL/6J mouse assessed as increase in level of OVA specific Goat Anti-Mouse IgG-HRP antibody at 10 mg/kg, IM co-treated with ovalbumin at 5 mg/kg incubated for 1 hrs measured on day 14 by ELISA; assay type: functional, organism-based
Method in brief: (§1)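 Female 8-week C57BL/6J mice (ca. 20 g) given i.m. 200 μg (10 mg/kg) agonist mixed with 100 μg OVA (5 mg/kg, low endotoxin) in DMSO:Tween 80:saline 1:1:8 on day 0. Controls received vehicle or OVA alone; 5–8 mice/group. Serum OVA-specific IgG, IgG1 and IgG2b measured by ELISA on day 14. Mean ± SD; one-way ANOVA with Tukey test.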

Mus musculus [2] = experiment: Immuno-adjuvant activity in C57BL/6J mouse assessed as increase in level of OVA specific Goat Anti-Mouse IgG1-HRP antibody at 10 mg/kg, IM co-treated with ovalbumin at 5 mg/kg incubated for 1 hrs measured on day 14 by ELISA; assay type: functional, organism-based; method in brief: as §1
Mus musculus [3] = experiment: Immuno-adjuvant activity in C57BL/6J mouse assessed as increase in level of OVA specific Goat Anti-Mouse IgG2b-HRP antibody at 10 mg/kg, IM co-treated with ovalbumin at 5 mg/kg incubated for 1 hrs measured on day 14 by ELISA; assay type: functional, organism-based; method in brief: as §1
Peritoneal macrophage [4] = experiment: Stimulation of TNF alpha release in TLR4-sufficient wild type C3H/HeOuJ mouse peritoneal macrophage at 500 nM; assay type: functional, cell-based
Method in brief: (§2)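 Peritoneal macrophages from Tlr4-WT C3H/HeOuJ mice or Tlr4 P712H-mutant C3H/HeJ mice, stimulated with agonist at 500 nM. Released TNF-α measured. LPS run as positive control.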

Peritoneal macrophage [5] = experiment: Stimulation of TNF alpha release in TLR4- deficient mutant C3H/HeJ mouse peritoneal macrophage at 500 nM; assay type: functional, cell-based; method in brief: as §2
Toll-like receptor 1/2 [6] = target: T1, Toll-like receptor 1/2 (Homo sapiens, UniProt O60603+Q15399); experiment: Agonist activity at TLR1/TLR2 in human THP-1 derived macrophages assessed as stimulation of TNF alpha release measured for 4 hrs by ELISA based assay; assay type: cell-based
T1 sequence (O60603 whole entry): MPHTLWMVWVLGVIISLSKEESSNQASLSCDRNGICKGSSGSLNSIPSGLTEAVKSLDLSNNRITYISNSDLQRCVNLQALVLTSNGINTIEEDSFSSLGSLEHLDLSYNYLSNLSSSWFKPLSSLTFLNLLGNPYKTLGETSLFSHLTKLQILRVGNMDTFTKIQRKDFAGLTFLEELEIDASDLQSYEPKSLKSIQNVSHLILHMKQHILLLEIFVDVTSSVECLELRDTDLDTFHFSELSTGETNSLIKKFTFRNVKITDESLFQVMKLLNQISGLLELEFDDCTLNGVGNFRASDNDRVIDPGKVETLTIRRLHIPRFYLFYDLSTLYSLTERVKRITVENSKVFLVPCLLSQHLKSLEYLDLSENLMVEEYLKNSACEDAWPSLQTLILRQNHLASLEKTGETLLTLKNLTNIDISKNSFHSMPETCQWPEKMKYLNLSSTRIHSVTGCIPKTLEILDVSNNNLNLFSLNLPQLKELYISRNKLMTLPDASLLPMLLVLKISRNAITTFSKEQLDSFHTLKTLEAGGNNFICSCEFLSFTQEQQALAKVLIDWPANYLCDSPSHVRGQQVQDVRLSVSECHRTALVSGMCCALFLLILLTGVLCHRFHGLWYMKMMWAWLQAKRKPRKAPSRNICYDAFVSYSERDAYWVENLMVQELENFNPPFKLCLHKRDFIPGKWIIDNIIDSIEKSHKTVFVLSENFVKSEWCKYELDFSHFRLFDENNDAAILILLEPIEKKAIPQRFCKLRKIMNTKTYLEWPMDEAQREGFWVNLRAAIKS
T1 sequence (Q15399 whole entry): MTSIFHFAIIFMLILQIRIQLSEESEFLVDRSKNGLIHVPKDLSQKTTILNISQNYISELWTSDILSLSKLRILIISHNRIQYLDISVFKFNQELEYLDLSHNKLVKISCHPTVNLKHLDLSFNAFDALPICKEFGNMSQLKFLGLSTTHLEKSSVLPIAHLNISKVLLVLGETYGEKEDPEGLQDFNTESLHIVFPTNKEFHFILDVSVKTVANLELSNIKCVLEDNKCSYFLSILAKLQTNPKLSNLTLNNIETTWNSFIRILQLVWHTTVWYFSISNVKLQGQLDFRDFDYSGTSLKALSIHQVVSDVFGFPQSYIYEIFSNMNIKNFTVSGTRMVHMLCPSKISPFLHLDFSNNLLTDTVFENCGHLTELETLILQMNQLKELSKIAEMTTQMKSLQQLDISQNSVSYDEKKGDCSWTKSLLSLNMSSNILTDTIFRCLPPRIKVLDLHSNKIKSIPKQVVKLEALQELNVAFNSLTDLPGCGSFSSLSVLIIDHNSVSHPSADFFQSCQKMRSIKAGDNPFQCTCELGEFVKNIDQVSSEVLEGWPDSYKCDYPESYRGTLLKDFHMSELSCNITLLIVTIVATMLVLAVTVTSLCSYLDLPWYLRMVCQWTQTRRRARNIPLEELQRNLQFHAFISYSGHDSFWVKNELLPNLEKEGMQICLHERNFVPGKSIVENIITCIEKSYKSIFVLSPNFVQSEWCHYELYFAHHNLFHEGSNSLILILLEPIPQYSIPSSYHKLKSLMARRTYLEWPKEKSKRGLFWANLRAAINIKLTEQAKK
Method in brief: (§3)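 THP-1 cells differentiated with 100 nM PMA in RPMI/10% FBS for 24 h, washed, then rested 24 h in fresh medium. Seeded at 0.5 × 10⁵ cells/well and exposed to graded compound concentrations for 4 h, with final DMSO held at 0.1%. LPS served as positive control and DMSO as negative control. Supernatant human TNF-α was read by ELISA. EC50 from duplicate means.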

Toll-like receptor 1/2 [7] = target: T1, Toll-like receptor 1/2; experiment: Agonist activity at TLR1/TLR2 in human THP-1 derived macrophages assessed as stimulation of TNF alpha release measured for 4 hrs by ELISA based assay relative to diprovocim-1; assay type: cell-based; set-up: Activity: concentration or dose not given beside the values; conditions: filed as agonist; method in brief: as §3
Toll-like receptor 1/2 [8] = target: Toll-like receptor 1/2 (Mus musculus, UniProt Q9EPQ1+Q9QUN7); experiment: Agonist activity at TLR1/TLR2 in wild type C57BL/6J mouse macrophages assessed as stimulation of TNF alpha release measured for 4 hrs by ELISA based assay; assay type: cell-based, Macrophage
Sequence of Toll-like receptor 1/2 (Mus musculus, UniProt Q9EPQ1+Q9QUN7) (Q9QUN7 whole entry): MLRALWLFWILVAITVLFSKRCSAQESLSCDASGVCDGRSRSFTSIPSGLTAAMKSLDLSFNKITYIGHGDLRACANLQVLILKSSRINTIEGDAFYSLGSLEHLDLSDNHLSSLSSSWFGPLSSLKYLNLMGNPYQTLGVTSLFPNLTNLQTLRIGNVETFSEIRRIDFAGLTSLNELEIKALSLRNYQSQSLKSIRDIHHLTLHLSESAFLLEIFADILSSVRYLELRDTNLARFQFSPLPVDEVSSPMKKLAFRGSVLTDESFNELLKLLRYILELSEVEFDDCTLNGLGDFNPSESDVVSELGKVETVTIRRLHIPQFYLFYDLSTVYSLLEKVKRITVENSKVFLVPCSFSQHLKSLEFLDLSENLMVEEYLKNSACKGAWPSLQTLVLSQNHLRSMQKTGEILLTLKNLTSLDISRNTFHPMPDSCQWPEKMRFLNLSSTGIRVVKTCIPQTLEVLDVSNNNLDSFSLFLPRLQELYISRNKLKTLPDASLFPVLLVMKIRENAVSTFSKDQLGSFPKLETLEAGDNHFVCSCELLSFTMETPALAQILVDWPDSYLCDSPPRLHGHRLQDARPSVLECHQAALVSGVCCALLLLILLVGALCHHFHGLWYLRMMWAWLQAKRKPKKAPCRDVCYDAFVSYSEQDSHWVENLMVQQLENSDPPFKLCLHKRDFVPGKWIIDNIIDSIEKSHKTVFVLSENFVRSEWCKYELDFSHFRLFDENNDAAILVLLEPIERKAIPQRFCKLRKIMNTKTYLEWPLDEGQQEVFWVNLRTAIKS
Sequence of Toll-like receptor 1/2 (Mus musculus, UniProt Q9EPQ1+Q9QUN7) (Q9EPQ1 whole entry): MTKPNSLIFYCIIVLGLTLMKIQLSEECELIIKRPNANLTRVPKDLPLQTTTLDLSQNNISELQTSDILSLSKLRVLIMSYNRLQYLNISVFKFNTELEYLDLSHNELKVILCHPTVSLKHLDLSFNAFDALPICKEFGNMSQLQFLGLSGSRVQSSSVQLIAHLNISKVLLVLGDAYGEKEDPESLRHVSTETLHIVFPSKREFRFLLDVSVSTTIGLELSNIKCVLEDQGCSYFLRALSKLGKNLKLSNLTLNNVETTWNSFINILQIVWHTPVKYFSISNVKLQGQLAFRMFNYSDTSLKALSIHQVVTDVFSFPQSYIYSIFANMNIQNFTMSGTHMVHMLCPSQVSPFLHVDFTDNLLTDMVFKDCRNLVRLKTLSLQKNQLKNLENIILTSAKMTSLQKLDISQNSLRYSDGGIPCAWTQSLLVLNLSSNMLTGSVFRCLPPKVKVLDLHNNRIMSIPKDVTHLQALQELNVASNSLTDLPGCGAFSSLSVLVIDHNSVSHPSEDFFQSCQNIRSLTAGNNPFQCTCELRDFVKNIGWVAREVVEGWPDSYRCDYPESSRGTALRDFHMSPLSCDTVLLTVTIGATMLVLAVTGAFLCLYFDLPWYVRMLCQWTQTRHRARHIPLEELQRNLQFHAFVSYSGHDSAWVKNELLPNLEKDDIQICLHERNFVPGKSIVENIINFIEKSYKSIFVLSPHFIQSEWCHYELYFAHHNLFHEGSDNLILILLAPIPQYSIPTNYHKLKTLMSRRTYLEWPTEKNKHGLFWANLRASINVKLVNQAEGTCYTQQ
Method in brief: (§4)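 Thioglycolate-elicited peritoneal macrophages from wild type C57BL/6J mice, harvested by PBS lavage 4 d after i.p. 4% thioglycolate. Cultured in DMEM/10% FBS at 37 °C, 5% CO2, seeded at 1 × 10⁵ cells/well and exposed to graded compound concentrations for 4 h, with final DMSO ≤0.5% held constant. LPS served as positive control. Supernatant mouse TNF-α was read by ELISA. EC50 from duplicate means.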

[9] = target: Toll-like receptor 1/2 (Mus musculus) (UniProt Q9QUN7+Q9EPQ1); experiment: Agonist activity at TLR1/TLR2 in wild type C57BL/6J mouse macrophages assessed as stimulation of TNF alpha release measured for 4 hrs by ELISA based assay relative to diprovocim-1; assay type: cell-based; set-up: Activity: concentration or dose not given beside the values; conditions: Macrophage, filed as agonist; method in brief: as §4

Row | EC50 (Toll-like receptor 1/2 [6]) | Activity (Toll-like receptor 1/2 [7]) | EC50 (Toll-like receptor 1/2 [8]) | Activity [9] | Structure (SMILES) | Activity (Splenocyte) | Activity (Mus musculus [1]) | Activity (Mus musculus [2]) | Activity (Mus musculus [3]) | Activity (Peritoneal macrophage [4]) | Activity (Peritoneal macrophage [5])
1 | – | – | – | – | O=C(N[C@H]1C[C@@H]1c1ccccc1)[C@@H]1CN(C(=O)c2ccc(C(=O)N3C[C@@H](C(=O)N[C@H]4C[C@@H]4c4ccccc4)[C@H](C(=O)N[C@H]4C[C@@H]4c4ccccc4)C3)cc2)C[C@H]1C(=O)N[C@H]1C[C@@H]1c1ccccc1 | Active | Active | Active | Active | Active | Active
2 | 0.14 nM | 100% | 0.75 nM | 550% | CC(C)(C)OC(=O)NCC(=O)OCCCCCCCCCCCCNC(=O)[C@@H]1CN(C(=O)c2ccc(C(=O)N3C[C@@H](C(=O)N[C@H]4C[C@@H]4c4ccccc4)[C@H](C(=O)N[C@H]4C[C@@H]4c4ccccc4)C3)cc2)C[C@H]1C(=O)N[C@H]1C[C@@H]1c1ccccc1 | Active | Active | Active | Active | – | –
